The values that follow come from PMC3769332 (Molecular & Cellular Proteomics : MCP, 2013).

For one data set, the target named is T1, SCRIB_3 (Homo sapiens, UniProt Q14160).
T1 sequence (Q14160 1004-1093 limits assumed): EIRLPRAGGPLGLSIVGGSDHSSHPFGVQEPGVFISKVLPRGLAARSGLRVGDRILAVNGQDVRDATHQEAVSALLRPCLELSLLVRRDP
Nature of the data set: HTRF peptide-GST-PDZ binding.

The test system of the next data set is Scrib PDZ1. The data set is described as follows: HTRF peptide binding to Scrib PDZ1. Set-up: species or system human. Background: Time-resolved FRET reads energy transfer from a long-lived donor to a nearby acceptor.
A further data set deals with Xenopus embryo. The data set is described as follows: Neural tube closure in Xenopus embryos. In kind it is in vivo, Xenopus laevis. The following applies: MO injected in dorsal blastomeres at 4- to 8-cell stage.
Another data set deals with T2, GST-Scrib PDZ3 (human, UniProt Q14160 994-1103).
T2 sequence (looked up): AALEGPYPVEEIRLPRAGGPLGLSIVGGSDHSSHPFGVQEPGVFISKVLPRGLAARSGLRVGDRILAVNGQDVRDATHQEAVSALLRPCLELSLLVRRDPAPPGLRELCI
Nature of the data set: AlphaScreen or HTRF. A general note: In Alpha technology, singlet oxygen from a donor bead excites a nearby acceptor bead.

The next data set concerns T47D cells. Nature of the data set: Boyden chamber cell migration, T47D. In kind it is cell-based. The following applies: stimulation with 1 nM HRG, 12 h. The procedure, abridged: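 Transwell migration through 8-μm pore polycarbonate membranes, underside coated with 25 μg/ml rat-tail collagen I. T47D cells were lipofectamine-transfected with pEGFP, pEGFP-Vangl2 or mutants, serum-starved 16 h, and seeded in the top chamber. The bottom chamber held medium with or without HRG for 12 h. Non-migrated cells were scraped off; migrated cells were fixed in 4% formaldehyde, crystal violet-stained (0.1%) and counted. Fold change, three independent experiments summed.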

For data set [1], the system named is GST fused to the four Scrib PDZ domains. The data set is described as follows: GST-Scrib PDZ pull-down. In kind it is binding, human. The following applies: pull-down on transfected HEK 293T extracts.
In the next data set the test system is Scrib PDZ3 domain. Nature of the data set: GST-Scrib PDZ pull-down, individual domain. It is filed as binding, human. As to conditions: pull-down on HEK 293T extracts.
Another data set relates to Scrib PDZ4. The data set is described as follows: GST-Scrib PDZ pull-down, individual domain. In kind it is binding, human. The following applies: pull-down on HEK 293T extracts.
In the next data set the test system is wild-type MEFs. The data set is described as follows: Boyden chamber cell migration, wild-type MEF. In kind it is cell-based, mouse. The following applies: serum-induced. The essentials: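 MEFs, wild-type or Crc/Crc, nucleofected transiently with GFP or GFP-Vangl2, then serum-starved 16 h and plated in the upper chamber of 8-μm pore polycarbonate transwells. Filter underside coated with human fibronectin ([…]). Serum (FCS) served as chemoattractant. Migrated cells were fixed in 4% formaldehyde, stained with 0.1% crystal violet and counted. Mann–Whitney U test versus control.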

Another data set relates to MEF^Crc/Crc. Nature of the data set: Boyden chamber cell migration, MEF Crc/Crc. It is filed as cell-based, mouse. The following applies: MEFs deficient for Scrib, serum-induced.
For another data set, the system named is SNX27. The data set is described as follows: Co-affinity purification with SNX27, HEK 293T. It is filed as cell-based. As to conditions: streptavidin affinity purification, Western blot. (In western blotting, separated proteins are transferred to a membrane and probed.)

Ends that are not written are not given here.

Usually EC50 stands for the concentration that produces a half-maximal response. The low end stands for higher potency in that assay, the high end for lower potency in that assay. Consider KSHKFVMRLQSETSV [Vangl2], for which, on SCRIB_3, the 50% effective concentration (EC50) stood at 13 µM.
As to H-VLKNMNDPAWDETNL-OH [βPIX], the “binding to Scrib PDZ3” value at SCRIB_3 (HTRF) is “able to bind”. In the data set on Scrib PDZ1, the “binding to Scrib PDZ1” value was “strongly bound”.
Regarding “SNX27 MO: morpholino 5′-TCCCCCTCCTCGTCCGCCATCTTTT-3′ targeting SNX27 translation initiation (all phosphorodiamidate morpholino (PMO))”, the neural tube closure result with Xenopus embryo is “neural tube closure was strongly impaired in a dose-dependent manner”.

B1: synthetic E6 carboxy-terminal peptide (peptide)
peptide: MSCCRSSRTRRETQL
In the data set with GST-Scrib PDZ3, B1 displayed a concentration for a half-maximal effect (EC50) of 0.4 µM.

B2: GFP-Vangl2ΔTSV: GFP-Vangl2 with deletion of the classical PDZ binding motif (protein)
chain: MDTESQYSGYSYKSGHSRSSRKHRDRRDRHRSKSRDGGRGDKSVTIQAPGEPLLDNESTRGDERDDNWGETTTVVTGTSEHSISHDDLTRIAKDMEDSVPLDCSRHLGVAAGATLALLSFLTPLAFLLLPPLLWREELEPCGTACEGLFISVAFKLLILLLGSWALFFRRPKASLPRVFVLRALLMVLVFLLVVSYWLFYGVRILDARERSYQGVVQFAVSLVDALLFVHYLAVVLLELRQLQPQFTLKVVRSTDGASRFYNVGHLSIQRVAVWILEKYYHDFPVYNPALLNLPKSVLAKKVSGFKVYSLGEENSTNNSTGQSRAVIAAAARRRDNSHNEYYYEEAEHERRVRKRRARLVVAVEEAFTHIKRLQEEEQKNPREVMDPREAAQAIFASMARAMQKYLRTTKQQPYHTMESILQHLEFCITHDMTPKAFLERYLAAGPTIQYHKERWLAKQWTLVSEEPVTNGLKDGIVFLLKRQDFSLVVSTKKVPFFKLSEEFVDPKSHKFVMRLQSE
In the case of B2, the “effect on cell migration” value with T47D cells is “in contrast to the deletion of the classical PDZ binding motif”.

B3: GFP-Vangl2: GFP fusion of Vangl2 overexpressed in cells (protein)
chain: MDTESQYSGYSYKSGHSRSSRKHRDRRDRHRSKSRDGGRGDKSVTIQAPGEPLLDNESTRGDERDDNWGETTTVVTGTSEHSISHDDLTRIAKDMEDSVPLDCSRHLGVAAGATLALLSFLTPLAFLLLPPLLWREELEPCGTACEGLFISVAFKLLILLLGSWALFFRRPKASLPRVFVLRALLMVLVFLLVVSYWLFYGVRILDARERSYQGVVQFAVSLVDALLFVHYLAVVLLELRQLQPQFTLKVVRSTDGASRFYNVGHLSIQRVAVWILEKYYHDFPVYNPALLNLPKSVLAKKVSGFKVYSLGEENSTNNSTGQSRAVIAAAARRRDNSHNEYYYEEAEHERRVRKRRARLVVAVEEAFTHIKRLQEEEQKNPREVMDPREAAQAIFASMARAMQKYLRTTKQQPYHTMESILQHLEFCITHDMTPKAFLERYLAAGPTIQYHKERWLAKQWTLVSEEPVTNGLKDGIVFLLKRQDFSLVVSTKKVPFFKLSEEFVDPKSHKFVMRLQSETSV
On to B3, for which, in data set [1], the “binding to GST-Scrib PDZ1-4” value is on record as “efficient binding”. In addition, the “binding to individual GST-Scrib PDZ3” value in the data set on Scrib PDZ3 domain was “most efficient”. The “binding to individual GST-Scrib PDZ4” value in the data set on Scrib PDZ4 is recorded as “some weak binding”. The “effect on cell migration” value is given as “increased cell migration” in the data set with T47D cells, “did not affect this increased cell migration” in the data set with T47D cells (listed as GFP-Vangl2^Lp), “increased cell migration” in the data set with wild-type MEFs and “not significantly affected relative to control conditions” in the data set with MEF^Crc/Crc.

B4: HA-tagged Vangl2: HA-tagged Vangl2 expressed in HEK 293T cells (protein)
chain: MDTESQYSGYSYKSGHSRSSRKHRDRRDRHRSKSRDGGRGDKSVTIQAPGEPLLDNESTRGDERDDNWGETTTVVTGTSEHSISHDDLTRIAKDMEDSVPLDCSRHLGVAAGATLALLSFLTPLAFLLLPPLLWREELEPCGTACEGLFISVAFKLLILLLGSWALFFRRPKASLPRVFVLRALLMVLVFLLVVSYWLFYGVRILDARERSYQGVVQFAVSLVDALLFVHYLAVVLLELRQLQPQFTLKVVRSTDGASRFYNVGHLSIQRVAVWILEKYYHDFPVYNPALLNLPKSVLAKKVSGFKVYSLGEENSTNNSTGQSRAVIAAAARRRDNSHNEYYYEEAEHERRVRKRRARLVVAVEEAFTHIKRLQEEEQKNPREVMDPREAAQAIFASMARAMQKYLRTTKQQPYHTMESILQHLEFCITHDMTPKAFLERYLAAGPTIQYHKERWLAKQWTLVSEEPVTNGLKDGIVFLLKRQDFSLVVSTKKVPFFKLSEEFVDPKSHKFVMRLQSETSV
Turning to B4, the “interaction with SNX27” value in the data set on SNX27 is on record as “interacts”.

B5: soluble non-biotinylated βPIX carboxy-terminal peptide (HTRF) (peptide)
chain: VLKNMNDPAWDETNL
Take B5: the EC50 with GST-Scrib PDZ3 was determined as 8 µM.
